For the assay, the target named is T1, Ferroportin (Homo sapiens, UniProt Q9NP59).
T1 sequence (Q9NP59 whole entry): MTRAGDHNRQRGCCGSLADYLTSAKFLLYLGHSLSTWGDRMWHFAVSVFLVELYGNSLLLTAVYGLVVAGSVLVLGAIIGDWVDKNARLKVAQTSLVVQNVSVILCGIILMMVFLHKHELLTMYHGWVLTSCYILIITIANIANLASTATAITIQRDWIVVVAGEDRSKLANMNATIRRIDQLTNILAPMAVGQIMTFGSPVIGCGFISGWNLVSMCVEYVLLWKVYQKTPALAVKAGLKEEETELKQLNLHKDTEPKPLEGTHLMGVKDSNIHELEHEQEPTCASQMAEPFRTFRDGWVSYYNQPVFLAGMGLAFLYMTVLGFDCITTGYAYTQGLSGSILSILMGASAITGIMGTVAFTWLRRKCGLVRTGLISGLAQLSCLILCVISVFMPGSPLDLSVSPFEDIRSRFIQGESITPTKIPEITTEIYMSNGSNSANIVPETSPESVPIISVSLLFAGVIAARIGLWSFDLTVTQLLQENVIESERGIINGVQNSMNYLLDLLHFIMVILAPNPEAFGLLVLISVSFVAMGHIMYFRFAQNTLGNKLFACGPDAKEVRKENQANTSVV
Description: Agonist activity at GFP-fused human FPN transfected in HEK293 cells assessed as protein degradation after 24 hrs by flow cytometric analysis. It is filed as cell-based. An outline of the steps:
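HEK293:TREX-Fpn-GFP cells (human ferroportin-GFP, doxycycline-inducible) plated on poly-D-lysine with 20 μM FAC, induced with 500 ng/mL doxycycline for 24 h, washed, then peptide-treated 24 h. Green fluorescence read by flow cytometry at 1 × 10^6 cells/mL, gated against uninduced cells. Activity expressed as fraction of hep25: 1 − [(Fx − Fhep25)/(Funtreated − Fhep25)]. 3–6 independent repeats.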
(In general: In flow cytometry, cells or beads pass a laser one at a time.)

For orientation: EC50 means the midpoint of the concentration-response curve.

Starred links: 1 amine or outer side, 2 acyl side, 3 side chain; linkers in the order of their positions; H or OH if unused. Positions of bridges follow the written chain, without caps; N, C: chain ends. Non-standard residues stand in square brackets, D forms with d. Residues, ends and D or L forms follow the SMILES beside them. ξ: configuration not given here. *: point of attachment. CH2CONHCH2CH2NHCOCH2 = O=C(C[*:1])NCCNC(=O)C[*:2]; Propanoyl(3,3-Ph2) = O=C(CC(c1ccccc1)c1ccccc1)*; Pyridine(2,6-diCH2) = c1cc(C[*:1])nc(C[*:2])c1; X2 = O=C(CC(c1ccccc1)(c1ccccc1)c1ccccc1)*; dDip = N[C@@H](C(=O)O)C(c1ccccc1)c1ccccc1; X5 = c1cc(Cc2cccc(C[*:2])c2)cc(C[*:1])c1; Dip = N[C@H](C(=O)O)C(c1ccccc1)c1ccccc1; X7 = c1cc(Oc2ccc(C[*:2])cc2)ccc1C[*:1]; TBMB = c1c(C[*:1])cc(C[*:3])cc1C[*:2]; mXylylene = c1cc(C[*:1])cc(C[*:2])c1; oXylylene = c1ccc(C[*:2])c(C[*:1])c1; NH(CH2CH2O)2CH2CH2NH2 = NCCOCCOCCN*; X6 = c1cc(C[*:1])c2c(C[*:2])cccc2c1; pXylylene = c1cc(C[*:2])ccc1C[*:1]; Palmitoyl = CCCCCCCCCCCCCCCC(=O)*; X4 = c1cc(CSCCN[*:2])cc(C[*:1])c1; X3 = O=S(=O)(CC[*:1])CC[*:2]; ξF = NC(Cc1ccccc1)C(=O)O; Mpa = O=C(O)CCS

As for `N=C(N)NCCC[C@@H]1NC(=O)[C@H](CS)NC(=O)[C@H](CCCNC(=N)N)NC(=O)[C@H](NC(=O)CC(c2ccccc2)c2ccccc2)CSCc2cccc(c2)CSCCNC(=O)[C@H](Cc2ccccc2)NC1=O`, the concentration giving a half-maximal response (EC50) came to 0.269 µM. To `C[C@@H](O)[C@H](NC(=O)CNCC(=O)O)C(=O)N[C@H]1CSCc2cccc(c2)CSC[C@@H](C(N)=O)NC(=O)[C@H](Cc2ccccc2)NC(=O)[C@H](CCCNC(=N)N)NC(=O)[C@H](CS)NC(=O)[C@H](CCCNC(=N)N)NC(=O)[C@@H]2CCCN2C(=O)[C@H](Cc2ccccc2)NC1=O` belongs 0.532 µM; to `C[C@@H](O)[C@H](NC(=O)CNCC(=O)O)C(=O)N[C@H]1CSCc2cccc(c2)CSC[C@@H](C(N)=O)NC(=O)[C@H](Cc2ccccc2)NC(=O)[C@H](CCCNC(=N)N)NC(=O)[C@H](CS)NC(=O)[C@H](CCCNC(=N)N)NC(=O)[C@@H]2CCCN2C(=O)[C@H](C(c2ccccc2)c2ccccc2)NC1=O`, 0.0751 µM; to `CC(=O)N[C@H]1CSCC(=O)NCCNC(=O)CSC[C@@H](C(N)=O)NC(=O)[C@H](Cc2ccccc2)NC(=O)[C@H](CCCNC(=N)N)NC(=O)[C@H](CS)NC(=O)[C@H](CCCNC(=N)N)NC(=O)[C@@H]2CCCN2C(=O)[C@H](Cc2ccccc2)NC1=O` (Ac-CFPRCRFC-NH2; linker 1-8 via CH2CONHCH2CH2NHCOCH2), more than 0.6 µM. On to `CC(=O)N[C@H]1CSCc2cccc(n2)CSC[C@@H](C(N)=O)NC(=O)[C@H](Cc2ccccc2)NC(=O)[C@H](CCCNC(=N)N)NC(=O)[C@H](CS)NC(=O)[C@H](CCCNC(=N)N)NC(=O)[C@@H]2CCCN2C(=O)[C@H](Cc2ccccc2)NC1=O` (Ac-CFPRCRFC-NH2; linker 1-8 via Pyridine(2,6-diCH2)), for which the EC50 was more than 0.6 µM. The same measure for `CC(=O)N[C@H]1CSCCS(=O)(=O)CCSC[C@@H](C(N)=O)NC(=O)[C@H](Cc2ccccc2)NC(=O)[C@H](CCCNC(=N)N)NC(=O)[C@H](CS)NC(=O)[C@H](CCCNC(=N)N)NC(=O)[C@@H]2CCCN2C(=O)[C@H](Cc2ccccc2)NC1=O` (Ac-CFPRCRFC-NH2; linker 1-8 via X3): more than 0.6 µM. On to `CC(=O)N[C@H]1CSCc2cccc(c2)Cc2cccc(c2)CSC[C@@H](C(N)=O)NC(=O)[C@H](Cc2ccccc2)NC(=O)[C@H](CCCNC(=N)N)NC(=O)[C@H](CS)NC(=O)[C@H](CCCNC(=N)N)NC(=O)[C@@H]2CCCN2C(=O)[C@H](Cc2ccccc2)NC1=O` (Ac-CFPRCRFC-NH2; linker 1-8 via X5), for which the EC50 came out at 0.517 µM. The same measure for `CC(=O)N[C@H]1CSCc2cccc3cccc(c23)CSC[C@@H](C(N)=O)NC(=O)[C@H](Cc2ccccc2)NC(=O)[C@H](CCCNC(=N)N)NC(=O)[C@H](CS)NC(=O)[C@H](CCCNC(=N)N)NC(=O)[C@@H]2CCCN2C(=O)[C@H](Cc2ccccc2)NC1=O` (Ac-CFPRCRFC-NH2; linker 1-8 via X6): more than 0.6 µM; for `CC(=O)N[C@H]1CSCc2ccc(cc2)Oc2ccc(cc2)CSC[C@@H](C(N)=O)NC(=O)[C@H](Cc2ccccc2)NC(=O)[C@H](CCCNC(=N)N)NC(=O)[C@H](CS)NC(=O)[C@H](CCCNC(=N)N)NC(=O)[C@@H]2CCCN2C(=O)[C@H](Cc2ccccc2)NC1=O` (Ac-CFPRCRFC-NH2; linker 1-8 via X7): 0.477 µM. Turning to `CC(=O)N[C@H]1CSCc2cccc(c2)CSC[C@@H](C(N)=O)NC(=O)[C@H](Cc2ccccc2)NC(=O)[C@H](CCCNC(=N)N)NC(=O)[C@H](CS)NC(=O)[C@H](CCCNC(=N)N)NC(=O)[C@@H]2CCCN2C(=O)[C@H](Cc2ccccc2)NC1=O` (Ac-CFPRCRFC-NH2; linker 1-8 via mXylylene), the EC50 came out at 0.272 µM. Turning to `CC(=O)N[C@H]1CSCc2ccccc2CSC[C@@H](C(N)=O)NC(=O)[C@H](Cc2ccccc2)NC(=O)[C@H](CCCNC(=N)N)NC(=O)[C@H](CS)NC(=O)[C@H](CCCNC(=N)N)NC(=O)[C@@H]2CCCN2C(=O)[C@H](Cc2ccccc2)NC1=O` (Ac-CFPRCRFC-NH2; linker 1-8 via oXylylene), the EC50 amounted to 0.599 µM. To `CC(=O)N[C@H]1CSCc2ccc(cc2)CSC[C@@H](C(N)=O)NC(=O)[C@H](Cc2ccccc2)NC(=O)[C@H](CCCNC(=N)N)NC(=O)[C@H](CS)NC(=O)[C@H](CCCNC(=N)N)NC(=O)[C@@H]2CCCN2C(=O)[C@H](Cc2ccccc2)NC1=O` (Ac-CFPRCRFC-NH2; linker 1-8 via pXylylene) belongs 0.586 µM; to `CC(=O)N[C@H]1CSCc2cc3cc(c2)CSC[C@H](NC(=O)C(Cc2ccccc2)NC(=O)[C@H](CCCNC(=N)N)NC(=O)[C@H](CS)NC(=O)[C@H](CCCNC(=N)N)NC(=O)[C@@H]2CCCN2C(=O)[C@H](Cc2ccccc2)NC1=O)C(=O)N[C@@H](Cc1ccccc1)C(=O)N1CCC[C@H]1C(=O)N[C@@H](CCCNC(=N)N)C(=O)N[C@@H](CS)C(=O)N[C@@H](CCCNC(=N)N)C(=O)N[C@@H](Cc1ccccc1)C(=O)N[C@H](C(N)=O)CSC3` (some centres not stated) (Ac-CFPRCR[ξF]CFPRCRFC-NH2; linker 1-8-15 via TBMB), more than 0.6 µM; to `CC(=O)N[C@H]1CSCc2cccc(c2)CSC[C@@H](C(N)=O)NC(=O)[C@H](Cc2ccccc2)NC(=O)[C@H](CCCNC(=N)N)NC(=O)[C@H](CS)NC(=O)[C@H](CCCNC(=N)N)NC(=O)[C@@H]2CCCN2C(=O)[C@H](C(c2ccccc2)c2ccccc2)NC1=O` (Ac-C[Dip]PRCRFC-NH2; linker 1-8 via mXylylene), 0.0543 µM. The same measure for `CC(=O)N[C@H]1CSCc2cccc(c2)CSC[C@@H](C(=O)NCCOCCOCCN)NC(=O)[C@H](Cc2ccccc2)NC(=O)[C@H](CCCNC(=N)N)NC(=O)[C@H](CS)NC(=O)[C@H](CCCNC(=N)N)NC(=O)[C@@H]2CCCN2C(=O)[C@H](C(c2ccccc2)c2ccccc2)NC1=O` (Ac-C[Dip]PRCRFC-{NH(CH2CH2O)2CH2CH2NH2}; linker 1-8 via mXylylene): 0.165 µM; for `CCCCCCCCCCCCCCCC(=O)N[C@H]1CSCc2cccc(c2)CSCCNC(=O)[C@H](Cc2ccccc2)NC(=O)[C@H](CCCNC(=N)N)NC(=O)[C@H](CS)NC(=O)[C@H](CCCNC(=N)N)NC(=O)[C@@H]2CCCN2C(=O)[C@H](C(c2ccccc2)c2ccccc2)NC1=O` (Palmitoyl-C[Dip]PRCRF; linker 1-C via X4): 0.369 µM; for `CCCCCCCCCCCCCCCC(=O)N[C@H]1CSCc2cccc(c2)CSC[C@@H](C(N)=O)NC(=O)[C@H](Cc2ccccc2)NC(=O)[C@H](CCCNC(=N)N)NC(=O)[C@H](CS)NC(=O)[C@H](CCCNC(=N)N)NC(=O)[C@@H]2CCCN2C(=O)[C@H](C(c2ccccc2)c2ccccc2)NC1=O` (Palmitoyl-C[Dip]PRCRFC-NH2; linker 1-8 via mXylylene): more than 0.6 µM. The same measure for `CCCCCCCCCCCCCCCC(=O)N[C@H](C(=O)N[C@H]1CSCc2cccc(c2)CSCCNC(=O)[C@H](Cc2ccccc2)NC(=O)[C@H](CCCNC(=N)N)NC(=O)[C@H](CS)NC(=O)[C@H](CCCNC(=N)N)NC1=O)C(c1ccccc1)c1ccccc1` (Palmitoyl-[Dip]CRCRF; linker 2-C via X4): more than 0.6 µM; for `CCCCCCCCCCCCCCCC(=O)N[C@@H](C(=O)N[C@H]1CSCc2cccc(c2)CSCCNC(=O)[C@H](Cc2ccccc2)NC(=O)[C@H](CCCNC(=N)N)NC(=O)[C@H](CS)NC(=O)[C@H](CCCNC(=N)N)NC1=O)C(c1ccccc1)c1ccccc1` (Palmitoyl-[dDip]CRCRF; linker 2-C via X4): 0.458 µM. For the compound `N=C(N)NCCC[C@@H]1NC(=O)[C@@H](NC(=O)CC(c2ccccc2)(c2ccccc2)c2ccccc2)CSCc2cccc(c2)CSC[C@@H](C(N)=O)NC(=O)[C@H](Cc2ccccc2)NC(=O)[C@H](CCCNC(=N)N)NC(=O)[C@H](CS)NC1=O` (X2-CRCRFC-NH2; linker 1-6 via mXylylene), the EC50 was 0.113 µM. On to `N=C(N)NCCC[C@@H]1NC(=O)[C@H](CS)NC(=O)[C@H](CCCNC(=N)N)NC(=O)[C@@H]2CCCN2C(=O)[C@H](C(c2ccccc2)c2ccccc2)NC(=O)CCSCc2cccc(c2)CSC[C@@H](C(=O)NCCOCCOCCN)NC(=O)[C@H](Cc2ccccc2)NC1=O` ([Mpa][Dip]PRCRFC-{NH(CH2CH2O)2CH2CH2NH2}; linker 1-8 via mXylylene), for which the EC50 is 0.0923 µM. As to `N=C(N)NCCC[C@@H]1NC(=O)[C@H](CS)NC(=O)[C@H](CCCNC(=N)N)NC(=O)[C@H](NC(=O)CC(c2ccccc2)c2ccccc2)CSCc2cccc(c2)CSC[C@@H](C(N)=O)NC(=O)[C@H](Cc2ccccc2)NC1=O` ({Propanoyl(3,3-Ph2)}-[dC]RCRFC-NH2; linker 1-6 via mXylylene), the EC50 is 0.335 µM.

For the origin of these results see ChEMBL document CHEMBL3621052, “Small cyclic agonists of iron regulatory hormone hepcidin” (Bioorg Med Chem Lett, 2015).
